Source: the M2OR odorant receptor database

Tests used:
Settings in all cases: stereoisomer not certain
UniProt Q8VGJ5 = target: T1, UniProt Q8VGJ5
T1 sequence (whole entry): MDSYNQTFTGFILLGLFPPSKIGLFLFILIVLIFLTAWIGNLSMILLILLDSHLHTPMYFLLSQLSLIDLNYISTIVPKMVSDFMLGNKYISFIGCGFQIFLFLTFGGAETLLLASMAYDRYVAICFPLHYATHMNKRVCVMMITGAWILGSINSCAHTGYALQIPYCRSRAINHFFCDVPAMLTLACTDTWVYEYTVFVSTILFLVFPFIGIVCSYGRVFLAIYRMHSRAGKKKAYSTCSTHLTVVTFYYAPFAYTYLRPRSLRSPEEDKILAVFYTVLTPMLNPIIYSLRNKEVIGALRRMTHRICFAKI
Procedure, shortened: (§1)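 Whether a receptor–molecule pair is responsive (active) rests on the original authors' judgment that its measured signal was statistically different from baseline. Pairs without that judgment are non-responsive (inactive). Sources used varied assay methods, commonly transient luciferase assays in mammalian cell lines.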

UniProt Q8VGL0 = target: T2, UniProt Q8VGL0
T2 sequence (whole entry): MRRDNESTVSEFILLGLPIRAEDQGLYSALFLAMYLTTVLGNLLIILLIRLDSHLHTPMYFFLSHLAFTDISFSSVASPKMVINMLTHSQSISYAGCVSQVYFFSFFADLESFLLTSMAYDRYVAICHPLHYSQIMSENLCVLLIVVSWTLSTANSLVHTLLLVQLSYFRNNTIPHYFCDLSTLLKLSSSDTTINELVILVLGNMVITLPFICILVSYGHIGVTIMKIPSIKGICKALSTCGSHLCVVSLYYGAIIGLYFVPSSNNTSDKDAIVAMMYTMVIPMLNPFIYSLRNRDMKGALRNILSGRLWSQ
Procedure, shortened: as §1

UniProt Q8VGL7 = target: T3, UniProt Q8VGL7
T3 sequence (whole entry): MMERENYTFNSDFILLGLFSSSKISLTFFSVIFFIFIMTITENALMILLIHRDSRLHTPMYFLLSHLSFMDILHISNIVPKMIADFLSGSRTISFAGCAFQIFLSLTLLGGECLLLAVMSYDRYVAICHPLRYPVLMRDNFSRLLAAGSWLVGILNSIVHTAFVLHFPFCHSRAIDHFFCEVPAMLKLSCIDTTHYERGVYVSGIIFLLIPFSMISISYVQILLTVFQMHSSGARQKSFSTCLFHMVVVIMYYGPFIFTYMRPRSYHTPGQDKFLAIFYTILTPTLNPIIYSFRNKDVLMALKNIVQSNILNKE
Procedure, shortened: as §1

UniProt Q8VGM2 = target: T4, UniProt Q8VGM2
T4 sequence (whole entry): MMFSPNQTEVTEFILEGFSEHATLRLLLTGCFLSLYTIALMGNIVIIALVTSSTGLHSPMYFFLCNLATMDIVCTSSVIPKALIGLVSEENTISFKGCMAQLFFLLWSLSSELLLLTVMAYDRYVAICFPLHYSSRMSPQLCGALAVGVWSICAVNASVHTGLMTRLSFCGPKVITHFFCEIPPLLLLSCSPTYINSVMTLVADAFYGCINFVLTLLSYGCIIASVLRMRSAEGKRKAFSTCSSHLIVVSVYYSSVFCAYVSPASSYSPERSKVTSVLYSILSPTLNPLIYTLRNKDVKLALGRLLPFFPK
Procedure, shortened: as §1

UniProt Q8VGP6 = target: T5, UniProt Q8VGP6
T5 sequence (whole entry): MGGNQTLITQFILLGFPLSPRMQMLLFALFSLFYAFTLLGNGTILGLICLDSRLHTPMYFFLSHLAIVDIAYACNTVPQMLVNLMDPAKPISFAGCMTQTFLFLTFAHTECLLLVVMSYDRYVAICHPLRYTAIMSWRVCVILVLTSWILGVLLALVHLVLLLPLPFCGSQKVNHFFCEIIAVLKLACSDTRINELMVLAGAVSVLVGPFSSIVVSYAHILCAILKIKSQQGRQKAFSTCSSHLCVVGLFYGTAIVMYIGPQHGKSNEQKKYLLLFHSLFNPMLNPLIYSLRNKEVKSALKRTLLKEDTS
Procedure, shortened: as §1

UniProt Q8VGQ3 = target: T6, UniProt Q8VGQ3
T6 sequence (whole entry): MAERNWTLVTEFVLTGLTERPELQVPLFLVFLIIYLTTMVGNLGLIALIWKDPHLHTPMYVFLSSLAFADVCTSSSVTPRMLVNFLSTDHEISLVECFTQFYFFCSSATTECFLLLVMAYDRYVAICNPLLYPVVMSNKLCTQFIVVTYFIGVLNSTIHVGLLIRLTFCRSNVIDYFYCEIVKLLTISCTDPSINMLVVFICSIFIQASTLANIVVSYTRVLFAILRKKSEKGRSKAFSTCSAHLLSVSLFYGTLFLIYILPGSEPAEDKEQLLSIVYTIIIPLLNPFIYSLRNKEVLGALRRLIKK
Procedure, shortened: as §1

UniProt Q8VGT4 = target: T7, UniProt Q8VGT4
T7 sequence (whole entry): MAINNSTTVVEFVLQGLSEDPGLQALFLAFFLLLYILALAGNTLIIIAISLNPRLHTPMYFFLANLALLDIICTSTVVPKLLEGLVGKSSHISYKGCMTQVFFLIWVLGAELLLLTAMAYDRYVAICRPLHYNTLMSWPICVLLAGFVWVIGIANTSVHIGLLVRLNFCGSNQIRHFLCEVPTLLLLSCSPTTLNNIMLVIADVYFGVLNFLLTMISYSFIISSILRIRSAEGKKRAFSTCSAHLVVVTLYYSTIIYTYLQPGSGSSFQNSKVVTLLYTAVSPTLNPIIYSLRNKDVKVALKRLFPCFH
Procedure, shortened: as §1

UniProt Q8VGV1 = target: T8, UniProt Q8VGV1
T8 sequence (whole entry): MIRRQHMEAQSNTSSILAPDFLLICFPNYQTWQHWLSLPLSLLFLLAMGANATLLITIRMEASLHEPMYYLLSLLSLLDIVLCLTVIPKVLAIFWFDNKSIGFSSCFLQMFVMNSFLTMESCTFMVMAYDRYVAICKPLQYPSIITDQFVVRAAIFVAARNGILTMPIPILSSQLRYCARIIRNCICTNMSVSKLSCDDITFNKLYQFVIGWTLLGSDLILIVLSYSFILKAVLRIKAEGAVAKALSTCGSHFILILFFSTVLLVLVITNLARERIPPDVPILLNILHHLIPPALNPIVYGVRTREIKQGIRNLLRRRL
Procedure, shortened: as §1

UniProt Q8VGX5 = target: T9, UniProt Q8VGX5
T9 sequence (whole entry): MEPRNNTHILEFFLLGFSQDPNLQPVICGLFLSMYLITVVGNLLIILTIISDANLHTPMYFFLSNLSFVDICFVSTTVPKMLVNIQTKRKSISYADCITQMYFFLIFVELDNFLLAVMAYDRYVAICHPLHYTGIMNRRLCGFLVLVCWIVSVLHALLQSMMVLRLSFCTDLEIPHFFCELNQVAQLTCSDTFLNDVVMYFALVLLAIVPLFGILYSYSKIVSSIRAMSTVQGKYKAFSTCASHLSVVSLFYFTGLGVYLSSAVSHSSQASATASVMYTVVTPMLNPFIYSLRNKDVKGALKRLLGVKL
Procedure, shortened: as §1

UniProt Q8VGX8 = target: T10, UniProt Q8VGX8
T10 sequence (whole entry): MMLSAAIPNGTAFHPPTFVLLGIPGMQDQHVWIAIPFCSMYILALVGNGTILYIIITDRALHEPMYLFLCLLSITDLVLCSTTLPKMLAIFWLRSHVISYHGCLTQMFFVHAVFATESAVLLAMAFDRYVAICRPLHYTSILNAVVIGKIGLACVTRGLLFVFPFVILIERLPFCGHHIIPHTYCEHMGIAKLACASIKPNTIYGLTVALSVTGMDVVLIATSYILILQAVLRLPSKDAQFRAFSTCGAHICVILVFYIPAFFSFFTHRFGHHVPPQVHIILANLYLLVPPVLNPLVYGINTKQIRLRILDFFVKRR
Procedure, shortened: as §1

UniProt Q8VGY6 = target: T11, UniProt Q8VGY6
T11 sequence (whole entry): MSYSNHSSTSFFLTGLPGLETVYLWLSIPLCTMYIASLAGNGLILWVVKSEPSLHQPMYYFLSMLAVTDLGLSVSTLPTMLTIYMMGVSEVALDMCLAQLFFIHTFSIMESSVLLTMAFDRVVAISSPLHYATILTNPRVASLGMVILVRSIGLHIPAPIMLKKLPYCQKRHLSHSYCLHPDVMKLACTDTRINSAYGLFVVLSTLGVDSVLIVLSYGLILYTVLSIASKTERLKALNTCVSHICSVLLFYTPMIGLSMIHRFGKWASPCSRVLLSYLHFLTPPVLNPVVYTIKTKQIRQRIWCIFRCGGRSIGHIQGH
Procedure, shortened: as §1

UniProt Q8VGZ2 = target: T12, UniProt Q8VGZ2
T12 sequence (whole entry): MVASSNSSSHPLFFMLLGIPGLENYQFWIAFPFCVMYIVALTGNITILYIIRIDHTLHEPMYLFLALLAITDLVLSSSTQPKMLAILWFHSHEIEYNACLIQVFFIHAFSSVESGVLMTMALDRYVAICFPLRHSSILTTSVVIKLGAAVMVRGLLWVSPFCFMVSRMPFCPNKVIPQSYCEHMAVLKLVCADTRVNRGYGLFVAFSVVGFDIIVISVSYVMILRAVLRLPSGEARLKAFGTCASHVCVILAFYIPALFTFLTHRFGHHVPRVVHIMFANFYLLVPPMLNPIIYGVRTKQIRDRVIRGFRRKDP
Procedure, shortened: as §1

UniProt Q8VGZ7 = target: T13, UniProt Q8VGZ7
T13 sequence (whole entry): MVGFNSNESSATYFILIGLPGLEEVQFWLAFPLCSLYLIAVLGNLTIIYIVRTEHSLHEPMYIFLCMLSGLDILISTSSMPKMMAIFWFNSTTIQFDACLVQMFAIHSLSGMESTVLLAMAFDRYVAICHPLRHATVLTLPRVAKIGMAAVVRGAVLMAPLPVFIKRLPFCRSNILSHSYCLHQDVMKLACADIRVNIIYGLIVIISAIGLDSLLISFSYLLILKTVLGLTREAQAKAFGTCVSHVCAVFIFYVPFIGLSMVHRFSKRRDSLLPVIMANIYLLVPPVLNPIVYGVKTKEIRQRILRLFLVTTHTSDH
Procedure, shortened: as §1

UniProt Q8VH10 = target: T14, UniProt Q8VH10
T14 sequence (whole entry): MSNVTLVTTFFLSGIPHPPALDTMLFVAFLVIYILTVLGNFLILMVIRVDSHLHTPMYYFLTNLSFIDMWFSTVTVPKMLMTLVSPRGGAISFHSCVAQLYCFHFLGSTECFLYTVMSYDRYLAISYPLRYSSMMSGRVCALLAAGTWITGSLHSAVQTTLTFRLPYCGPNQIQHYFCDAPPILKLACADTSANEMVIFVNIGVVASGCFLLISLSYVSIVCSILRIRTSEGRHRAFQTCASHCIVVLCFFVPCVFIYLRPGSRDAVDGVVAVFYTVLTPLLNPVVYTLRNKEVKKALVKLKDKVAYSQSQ
Procedure, shortened: as §1

UniProt Q8VH20 = target: T15, UniProt Q8VH20
T15 sequence (whole entry): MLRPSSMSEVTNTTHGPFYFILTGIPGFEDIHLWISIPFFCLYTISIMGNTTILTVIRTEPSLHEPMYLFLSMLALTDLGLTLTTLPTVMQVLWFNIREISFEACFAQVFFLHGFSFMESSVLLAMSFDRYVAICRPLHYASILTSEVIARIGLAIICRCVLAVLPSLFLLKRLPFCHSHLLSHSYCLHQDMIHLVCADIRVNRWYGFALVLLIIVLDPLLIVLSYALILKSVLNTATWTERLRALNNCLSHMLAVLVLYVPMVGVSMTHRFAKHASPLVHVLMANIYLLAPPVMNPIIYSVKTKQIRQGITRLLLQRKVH
Procedure, shortened: as §1

UniProt Q8VGU3 = target: T16, UniProt Q8VGU3
T16 sequence (whole entry): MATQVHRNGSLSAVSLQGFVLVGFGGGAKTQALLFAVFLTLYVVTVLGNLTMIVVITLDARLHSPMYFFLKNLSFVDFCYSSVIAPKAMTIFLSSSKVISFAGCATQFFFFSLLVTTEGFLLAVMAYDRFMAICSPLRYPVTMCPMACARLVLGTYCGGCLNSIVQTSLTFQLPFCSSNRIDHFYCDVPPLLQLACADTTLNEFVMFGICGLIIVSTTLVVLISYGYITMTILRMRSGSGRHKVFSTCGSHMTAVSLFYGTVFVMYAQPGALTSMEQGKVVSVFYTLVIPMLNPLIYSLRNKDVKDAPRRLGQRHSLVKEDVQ
Procedure, shortened: as §1

UniProt Q8VGV7 = target: T17, UniProt Q8VGV7
T17 sequence (whole entry): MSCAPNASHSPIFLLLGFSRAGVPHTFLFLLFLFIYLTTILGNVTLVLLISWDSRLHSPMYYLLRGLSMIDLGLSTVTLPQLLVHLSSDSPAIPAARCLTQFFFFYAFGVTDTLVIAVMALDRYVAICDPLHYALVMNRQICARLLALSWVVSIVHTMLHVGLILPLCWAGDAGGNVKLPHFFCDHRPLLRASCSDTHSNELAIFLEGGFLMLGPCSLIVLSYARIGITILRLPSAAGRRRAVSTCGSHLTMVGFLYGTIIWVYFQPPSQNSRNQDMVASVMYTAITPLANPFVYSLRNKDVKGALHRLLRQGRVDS
Procedure, shortened: as §1

UniProt Q8VGX3 = target: T18, UniProt Q8VGX3
T18 sequence (whole entry): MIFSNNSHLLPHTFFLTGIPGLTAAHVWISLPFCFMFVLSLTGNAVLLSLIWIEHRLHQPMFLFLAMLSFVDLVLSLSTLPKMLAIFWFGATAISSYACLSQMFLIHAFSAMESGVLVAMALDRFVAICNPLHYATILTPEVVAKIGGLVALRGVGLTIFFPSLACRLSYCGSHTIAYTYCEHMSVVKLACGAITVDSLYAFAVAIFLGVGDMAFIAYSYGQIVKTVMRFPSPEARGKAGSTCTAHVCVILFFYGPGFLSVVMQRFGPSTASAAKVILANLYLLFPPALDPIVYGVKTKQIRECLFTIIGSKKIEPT
Procedure, shortened: as §1

UniProt Q8VH16 = target: T19, UniProt Q8VH16
T19 sequence (whole entry): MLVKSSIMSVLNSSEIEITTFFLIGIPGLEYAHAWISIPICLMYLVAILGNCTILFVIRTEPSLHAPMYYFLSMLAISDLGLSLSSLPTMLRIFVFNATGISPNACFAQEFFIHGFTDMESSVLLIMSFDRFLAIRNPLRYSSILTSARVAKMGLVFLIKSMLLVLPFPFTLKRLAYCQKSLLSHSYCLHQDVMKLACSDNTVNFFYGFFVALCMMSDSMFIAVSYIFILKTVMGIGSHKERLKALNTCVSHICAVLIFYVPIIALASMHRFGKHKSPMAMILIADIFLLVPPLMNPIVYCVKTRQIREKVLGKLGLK
Procedure, shortened: as §1

Measured: odorant receptor agonist call;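 also: active if original authors judged signal statistically different from baseline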

CCC1CCC(=O)O1 (centres undefined)
active: UniProt Q8VGJ5
not listed: UniProt Q8VGU3 | UniProt Q8VGV7 | UniProt Q8VGX3 | UniProt Q8VH16
inactive: all other assays above

Oc1ccccc1Br
inactive: UniProt Q8VGL0 | UniProt Q8VGU3 | UniProt Q8VGV7 | UniProt Q8VGX3 | UniProt Q8VGX5 | UniProt Q8VGZ2 | UniProt Q8VGZ7 | UniProt Q8VH16 | UniProt Q8VH20
